# Measured values: ChEMBL document CHEMBL1121627, “Structure--activity relationships in a series of novel 3,4-dihydro-4-oxopyrimido[4,5-b]quinoline-2-carboxylic acid antiallergy agents” (1980)
# The source made the active and inactive calls.
# What was measured:
# Rattus norvegicus [1] = experiment: Antiallergic activity against reagin induced passive cutaneous anaphylaxis reaction in rats upon intravenous administration.; assay type: functional
# In short: (§1)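 Rat passive cutaneous anaphylaxis. Just before challenge, controls for antihistamine, antiserotonin or nonspecific blockade are given intradermally: 60 µg histamine dihydrochloride and 0.5 µg serotonin-creatinine sulfate. Challenge is iv, 5 mg egg albumin with 2.5 mg Evan's Blue, given immediately after iv drug or 5 min after oral drug. Site scores are summed per group of 5 or 7 and expressed as % inhibition versus control. ED50 is taken from a by-eye dose-response curve, or from least-squares regression when n is larger.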
# Rattus norvegicus [2] = experiment: The compound was evaluated for antiallergic activity against reagin induced passive cutaneous anaphylaxis reaction in rats upon peroral administration; highest dose at which the compound was tested and found inactive; assay type: functional; settings: po; in short: as §1
# Rattus norvegicus [3] = experiment: Antiallergic activity against reagin induced passive cutaneous anaphylaxis reaction in rats upon peroral administration.; assay type: functional; settings: po; in short: as §1
# Rattus norvegicus [4] = experiment: The compound was evaluated for antiallergic activity against reagin induced passive cutaneous anaphylaxis reaction in rats upon peroral administration, the dose at which the compound was tested and found inactive; assay type: functional; settings: po; in short: as §1
# Rattus norvegicus [5] = experiment: The compound was evaluated for antiallergic activity against reagin induced passive cutaneous anaphylaxis reaction in rats upon peroral administration. at this dose the compound tested was found inactive; assay type: functional; settings: po; in short: as §1
# Rattus norvegicus [6] = experiment: Inhibition of plasma histamine release induced by antigen challenge in rats assively sensitized with homologus antisera at an iv dose of 0.1 mg/kg; assay type: functional
# Cavia porcellus = experiment: Bronchoconstrictive effect of histamine aerosol in conscious guinea pigs at an iv dose of 30 mg/kg; Bronchoconstrictive effect is unaltered; assay type: functional, organism-based; parameters: dose 30 mg/kg
# Rattus norvegicus [7] = experiment: The compound was evaluated for antiallergic activity against reagin induced passive cutaneous anaphylaxis reaction in rats upon peroral administration, at this dose the compound tested was found inactive, and is highly active at the same dose if ad ministered in solution of pH >/=10; assay type: functional; settings: po; in short: as §1
# Rattus norvegicus [8] = experiment: The compound was evaluated for antiallergic activity against reagin induced passive cutaneous anaphylaxis reaction in rats upon peroral administration; at this dose the compound tested was found inactive; assay type: functional; settings: po; in short: as §1
# Rattus norvegicus [9] = experiment: The compound was evaluated for antiallergic activity against reagin induced passive cutaneous anaphylaxis reaction in rats upon peroral administration, pH dependent, more active when administered in solution of pH>/=10; assay type: functional; settings: po; in short: as §1
SMILES,ED50 (Rattus norvegicus [1]) [mg/kg],ED50 (Rattus norvegicus [3]) [mg/kg],also measured
CCc1nc(O)c2cc3cc(OC)c(OC)cc3nc2n1,3,,ED50 (Rattus norvegicus [2]): > 60 mg/kg
CCOC(=O)c1nc(O)c2cc3cc([S+](C)[O-])ccc3nc2n1 (centres undefined),0.2,30,
CCOC(=O)c1nc(O)c2cc3cc(OC)c(OC)c(OC)c3nc2n1,0.8,10,
CCOC(=O)c1nc(O)c2cc3cc(OC)ccc3nc2n1,0.03,20,
CNC(=O)c1nc(O)c2cc3cc(OC)c(OC)cc3nc2n1,3,,
CCOC(=O)c1nc2nc3cc(OC)c(OC)cc3cc2c(=O)n1C,0.8,,ED50 (Rattus norvegicus [4]): > 30 mg/kg
COc1cc2cc3c(O)nc(C(=O)[O-])nc3nc2cc1OC.[Na+],0.005,10,
CCOC(=O)c1nc(O)c2cc3cc(OC)c(OCC)cc3nc2n1,0.007,2,
CCOC(=O)c1nc(O)c2cc3cc(OCC)c(OC)cc3nc2n1,0.002,0.3,
CCOC(=O)c1nc(O)c2cc3cc(OC)c(OCc4ccccc4)cc3nc2n1,0.8,,ED50 (Rattus norvegicus [5]): > 30 mg/kg
CCNC(=O)c1nc(O)c2cc3ccccc3nc2n1,3,,
CCOC(=O)CNC(=O)c1nc(O)c2cc3cc(OC)c(OC)cc3nc2n1,6,,
CCOC(=O)c1nc(=O)c2cc3cc(OC)c(OC)cc3nc2[nH]1 [PIROLATE],0.007,1,inhibition in vivo at 0.1 mg/kg (Rattus norvegicus [6]): 92%; Activity (Cavia porcellus): inactive
O=C(O)c1nc2nc3ccccc3cc2c(=O)[nH]1,0.2,25,
COc1cc2cc3c(O)nc(C(N)=O)nc3nc2cc1OC,3,30,
O=C(O)c1nc(O)c2cc3cc(O)ccc3nc2n1,0.01,,ED50 (Rattus norvegicus [7]): > 10 mg/kg
CCOC(=O)c1nc(O)c2cc3cc4c(cc3nc2n1)OCO4,0.5,30,
CCOC(=O)c1nc(O)c2cc3cc4c(cc3nc2n1)OCCO4,1,,
CCOC(=O)c1nc(O)c2cc3cc(OCc4ccccc4)c(OC)cc3nc2n1,3,,ED50 (Rattus norvegicus [8]): > 10 mg/kg

SMILES,ED50 (Rattus norvegicus [1]) [mg/kg],ED50 (Rattus norvegicus [3]) [mg/kg],also measured
CCOC(=O)c1nc(O)c2cc3cc(SC)ccc3nc2n1,0.1,8,
CCOC(=O)c1nc(O)c2cc3cc(F)ccc3nc2n1,0.3,30,
COc1cc2cc3c(O)nc(C(F)(F)F)nc3nc2cc1OC,> 10,,
CCOC(=O)c1nc(O)c2cc3cc(OC)c(O)cc3nc2n1,1,,ED50 (Rattus norvegicus [7]): > 3 mg/kg
CCOC(=O)c1nc(O)c2cc3ccccc3nc2n1,0.1,3,
CCCCOC(=O)c1nc(O)c2cc3cc(O)c(OC)cc3nc2n1,0.008,,ED50 (Rattus norvegicus [9]): 10 mg/kg
COc1cc2cc3c(O)nc(C)nc3nc2cc1OC,0.4,1,
CCOC(=O)c1nc(O)c2cc3cc(O)c(OC)cc3nc2n1,0.001,,ED50 (Rattus norvegicus [7]): > 10 mg/kg
COc1cc2cc3c(O)nc(C(C)=O)nc3nc2cc1OC,2,,ED50 (Rattus norvegicus [2]): > 10 mg/kg
CCOC(=O)c1nc(O)c2cc3cc(Sc4ccc(OC)cc4)ccc3nc2n1,3,30,
O=C([O-])c1cc(=O)c2c(OCC(O)COc3cccc4oc(C(=O)[O-])cc(=O)c34)cccc2o1.[Na+].[Na+] [CROMOLYN SODIUM],0.8,,ED50 (Rattus norvegicus [4]): > 300 mg/kg
COc1cc2cc3c(O)nc(C(=O)NO)nc3nc2cc1OC,< 3,,ED50 (Rattus norvegicus [2]): > 60 mg/kg
CCOC(=O)c1nc(O)c2cc3ccc(F)cc3nc2n1,0.3,30,
CCOC(=O)c1nc(O)c2cc3c(OC)ccc(OC)c3nc2n1,0.6,30,
CCOC(=O)c1nc(O)c2cc3cc(Cl)ccc3nc2n1,0.4,30,
CCOC(=O)c1nc(O)c2cc3ccc(OC)cc3nc2n1,0.8,10,
CCOC(=O)CCCn1c(C(=O)OCC)nc2nc3cc(OC)c(OC)cc3cc2c1=O,0.1,,ED50 (Rattus norvegicus [4]): > 10 mg/kg
CCCCOc1cc2nc3nc(C(=O)OCC)nc(O)c3cc2cc1OCC,0.3,5,
CCOC(=O)c1nc(O)c2cc3c(Cl)cccc3nc2n1,0.2,30,

SMILES,ED50 (Rattus norvegicus [1]) [mg/kg],ED50 (Rattus norvegicus [3]) [mg/kg],also measured
CCCCOC(=O)c1nc(O)c2cc3ccccc3nc2n1,0.06,30,
CCOC(=O)c1nc(O)c2cc3ccc(OC)c(OC)c3nc2n1,0.2,60,
CCNC(=O)c1nc(O)c2cc3cc(OC)c(OC)cc3nc2n1,3,,
CCOC(=O)c1nc(O)c2cc3cc(O)ccc3nc2n1,0.7,,ED50 (Rattus norvegicus [9]): 10 mg/kg
CCOC(=O)Cn1c(C(=O)OCC)nc2nc3cc(OC)c(OC)cc3cc2c1=O,3,,
CCOC(=O)c1nc(O)c2cc3cc(OCC)c(OCC)cc3nc2n1,0.01,1,
CCOC(=O)c1nc(O)c2cc3cc(OCc4ccccc4)ccc3nc2n1,0.9,10,
CCCCOC(=O)c1nc(O)c2cc3cc(OC)c(OC)cc3nc2n1,0.003,10,
COc1cc2nc3nc(C(=O)O)nc(O)c3cc2cc1O,< 0.01,,ED50 (Rattus norvegicus [7]): > 3 mg/kg
COc1cc2cc3c(O)nc(C(=O)OCCO)nc3nc2cc1OC,< 0.03,10,
CCOC(=O)c1nc(O)c2c(-c3ccccc3)c3ccccc3nc2n1,0.3,10,
CCOC(=O)c1nc(O)c2cc3cc(OC)cc(OC)c3nc2n1,0.5,30,
COc1cc2cc3c(O)nc(-c4ccccc4)nc3nc2cc1OC,3,,
CCOC(=O)c1nc(O)c2cc3cc(OC(C)=O)c(OC)cc3nc2n1,0.007,,ED50 (Rattus norvegicus [9]): 10 mg/kg
COc1cc2cc3c(O)ncnc3nc2cc1OC,3,,
COc1cc2cc3c(=O)[nH]c(=O)[nH]c3nc2cc1OC,3,,
CCOC(=O)c1nc(O)c2cc3cc(OCC)c(OCc4ccccc4)cc3nc2n1,0.9,,ED50 (Rattus norvegicus [8]): > 30 mg/kg
NC(=O)c1nc(O)c2cc3ccccc3nc2n1,1.3,60,
